Source: PubChem BioAssay (several laboratories)
Hits are enriched below; roughly 2.9% of the tested compounds scored in any of these assays.
SIAE primary = inhibitors of human sialic acid acetylesterase SIAE; Q9HAT2; SIAE FP-Rh probe binding, fluorescence polarization; inhibition, % at 9.66 µM; 370,000 tested, 0.69% active;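 active = inhibition above a cutoff: mean of compounds within the control limits plus 3 SD of those, cut at about 17% in these data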;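 note: 0% = plate median of compound wells and 100% = probe without SIAE protein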
Target sequence (Q9HAT2 whole entry, looked up): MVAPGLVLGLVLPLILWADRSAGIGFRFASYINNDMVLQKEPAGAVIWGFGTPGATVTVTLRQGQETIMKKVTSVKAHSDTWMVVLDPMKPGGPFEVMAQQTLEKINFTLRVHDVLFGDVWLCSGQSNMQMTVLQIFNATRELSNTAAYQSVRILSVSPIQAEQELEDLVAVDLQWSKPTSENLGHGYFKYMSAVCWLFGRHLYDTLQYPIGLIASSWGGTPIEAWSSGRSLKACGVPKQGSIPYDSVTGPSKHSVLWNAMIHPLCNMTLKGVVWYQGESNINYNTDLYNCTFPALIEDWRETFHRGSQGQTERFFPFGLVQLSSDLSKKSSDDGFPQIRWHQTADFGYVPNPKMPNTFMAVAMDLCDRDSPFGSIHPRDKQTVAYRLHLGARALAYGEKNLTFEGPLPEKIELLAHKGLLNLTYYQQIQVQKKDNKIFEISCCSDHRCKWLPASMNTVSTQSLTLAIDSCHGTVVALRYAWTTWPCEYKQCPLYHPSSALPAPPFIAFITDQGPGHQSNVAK
mABHD4 FP = inhibitors of mouse ABHD4; inhibition, % at 8.92 µM; purified mABHD4, FP-Rh probe fluorescence polarization; Q8VD66; 370,000 tested, 0.54% active;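 active = inhibition exceeding the mean over every tested compound plus 3 SD, cut at about 30% in these data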;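 note: 0% = plate median of compound wells and 100% = S159A mutant with DMSO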
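assay system = mABHD4 protein | compound dosing = single nominal dose of 8.92 µM, 0.89% DMSO final | read-out basis = percent inhibition of probe binding, normalized to plate controls | schedule = Enzyme–compound pre-incubation 45 min, then probe 60 min, both 25 °C | detection = fluorescence polarization, excitation 525 nm, emission 598 nm, BODIPY TMR filters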
ATG4B inh = blocks human ATG4B protease cleavage of LC3 substrate; 340,000 tested, 0.51% active; ATG4B cleavage of LC3-PLA2, NBD-HPC fluorescence, 1 h; inhibition, % at 8.33 µM; AID 504462; in the data active = inhibition above about 40%
HTRA1 inhibitor = inhibitors of human serine peptidase HTRA1 | Q92743 | 340,000 tested, 0.5% active | AID 504803 | recombinant HTRA1, FP-rhodamine activity-based probe, fluorescence polarization | inhibition, % at 5.96 µM; in the data active = inhibition above about 36%;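 note: 0% = enzyme with DMSO and 100% = wells lacking enzyme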
PRMT1 inh = inhibitors of human PRMT1 | Q99873 | recombinant PRMT1, activity-based probe fluorescence polarization | inhibition, % at 2.79 µM | 370,000 tested, 1.3% active | AID 652257;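 active = inhibition above about 21% made by adding two undisclosed values, limit read from the data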
TCR CD3 inh = inhibitors of human TCR-CD3 interaction. 360,000 tested, 0.37% active. AID 651800. inhibition, % at 9.4 µM. TAMRA-labeled TCR probe fluorescence, biochemical; in the data active = inhibition above about 19%;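 note: recombinant mutant TCR 2C K166C tagged with TAMRA read by polarization; 0% = receptor in buffer alone and 100% = receptor with positive control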
PRMT1 confirm = confirmation of human PRMT1 inhibitors; shares compounds with PRMT1 inh; recombinant His-PRMT1, activity-based probe fluorescence polarization; inhibition, % at 2.79 µM; 3,300 tested, 42% active;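 active = mean inhibition across replicates above the hit cutoff derived for the earlier primary screen, cut at about 22% in these data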
* = called active by the depositor; · = no result given.

SMILES	SIAE primary	mABHD4 FP	ATG4B inh	HTRA1 inhibitor	PRMT1 inh	TCR CD3 inh	PRMT1 confirm
C[C@@H]1[C@@H](O)C[C@@]2(C[C@H](O)c3cc(F)ccc3O2)O[C@H]1c1ccccc1Cl	-4	-11	·	·	-3	·	·
O=C(NCCc1ccccc1Cl)[C@@H]1CCCN1C(=O)[C@@H](NS(=O)(=O)c1ccc(F)cc1F)c1ccccc1	-6	-9	·	·	-5	-1	·
Cc1cc(C)nc(SC(C(=O)O)c2ccccc2)n1 (configuration not stated)	-4	-7	-6	4	2	-3	·
CCOC(=O)CCCNC(=O)OCCCN1CCC2(CCC(c3ccccc3)CC2)C1=O (configuration not stated)	-1	-2	·	·	-2	·	·
Fc1ccccc1NC(=S)NC1CCCC1	1	0	-4	2	-3	3	·
Cc1cccc(NC(=O)C2C3C=CC(O3)C2C(=O)O)c1C (configuration not stated)	-2	7	2	0	33*	9	0
Cc1cccc(Nc2nc(N)nc(N)c2N=O)c1	-8	5	-2	6	0	4	·
COCC(C)n1c(C)cc(C(=O)CSc2ccc(NC(C)=O)cc2)c1C (configuration not stated)	3	1	5	11	39*	5	20
COc1ccc(C(c2nnnn2C(C)(C)C)N2CCN(C/C=C/c3ccccc3)CC2)cc1 (configuration not stated)	-6	-2	·	·	35*	-6	7
COc1ccc(C2NC(=S)N3C(c4ccc(OC)cc4)NC(=S)N23)cc1 (configuration not stated)	4	-11	2	12	46*	-3	5
CC(COc1ccc(CC#N)cc1)CN1CCC(C(O)(c2ccccc2)c2ccccc2)CC1 (configuration not stated)	2	0	·	·	1	·	·
Oc1c(CN2CCOCC2)cc(CN2CCOCC2)c(O)c1O	9	14	1	17	35*	13	83*
COc1ccc(S(=O)(=O)NCc2cccnc2)cc1NC(=O)c1ccccc1C	-28	16	-1	8	48*	5	6
Fc1cc(F)c(C2SCCN2C(=S)Nc2cccc(C(F)(F)F)c2)c(F)c1 (configuration not stated)	-5	-11	-4	-13	78*	12	9
C=CCN1C(=O)[C@@H](CC(=O)N2CCN(C(=O)C3CC3)CC2)[C@]2(C(=O)OC)CCCCC=C12	3	5	·	·	0	·	·
CCC(=O)Nc1ncc2c(n1)CC(c1ccco1)CC2=O (configuration not stated)	5	2	-3	21	41*	9	8
CC(=O)Nc1c(O)nc(SCC(=O)Nc2ccc(C(C)=O)cc2)[nH]c1=O	-1	-3	4	-1	59*	11	19
CC(C)=CCC/C(C)=C/CN1CC(=O)N2[C@H](C[C@@]3(n4ccc5ccccc54)c4ccccc4N(S(=O)(=O)c4ccccc4)[C@@H]23)C1=O	-8	4	·	·	-8	·	·
COP(=O)(O)C(COCCC(CC(C)C)NC(=O)OCc1ccccc1[N+](=O)[O-])NC(=O)OCc1ccccc1 (configuration not stated)	1	-1	·	·	1	·	·
Cc1cc(S(=O)(=O)Nc2ccc(N3CCOCC3)cc2)ccc1Br	10	1	-11	-6	29*	5	4
O=c1[nH]c2ccccc2c(=O)c2ccccc12	-3	4	·	-1	6	2	·
Cn1nnnc1Sc1ncnc2scc(-c3ccccc3C(F)(F)F)c12	-2	-3	-9	-16	39*	3	14
Cc1ccc(S(=O)(=O)NCC2CCN(C(=O)C(=O)c3cc4ccccc4o3)CC2)cc1	-6	-4	·	·	-3	-5	·
NC(=O)C1(N2CCCCC2)CCN(C(=S)Nc2ccc(S(N)(=O)=O)cc2)CC1	2	-7	-6	-2	27*	-1	36*
COc1cccc(C(=O)NN=C2CCCC2)c1	4	2	3	-3	-3	9	·
SMILES	SIAE primary	mABHD4 FP	ATG4B inh	HTRA1 inhibitor	PRMT1 inh	TCR CD3 inh	PRMT1 confirm
O=C(Nc1ccc(F)cc1)OCCN1C(=O)CCC12CCC(c1ccccc1)CC2 (configuration not stated)	-5	1	·	·	1	·	·
Cc1nc2[nH]c(=S)[nH]c(=O)c2nc1C	3	5	-1	1	1	2	·
Clc1cccc(Cl)c1CO/N=C/c1cccs1	-6	0	-11	2	1	-1	·
Cc1cc(NC(=O)/C=C\C(=O)O)c([N+](=O)[O-])cc1C	-5	-9	1	6	47*	-2	3
N#Cc1c(N)[nH]c(=S)c(C#N)c1-c1ccccc1	-11	-2	3	0	38*	-5	14
O=C(O)/C(=C/c1ccco1)NC(=O)c1ccc(Br)o1	6	20	-7	3	29*	-1	4
O=c1[nH]c2ccc(Cl)cc2c(-c2ccccc2)c1SC(=S)N1CCCCC1	-16	-4	-3	-47	44*	-11	24*
Cc1ccc(NC(=O)CN2C(=O)S/C(=C/c3ccc(-c4cc(C(=O)O)ccc4C)o3)C2=O)cc1C	-23	20	8	-29	28*	-3	10
CCOC(=O)CC(=O)CSc1ncnc2c1nnn2-c1ccccc1	1	13	3	-2	64*	-9	92*
COc1ccc(/C=C(\C#N)C(=O)NCCc2ccccc2)cc1OCc1ccccc1	-25	-6	-2	-3	1	7	·
COCCn1c(C)cc(C(=O)CSc2ccc3ccccc3n2)c1C	14	10	-18	-16	35*	-4	-3
CCOC(=O)CSc1nnc(-c2cc(OC)c(OC)c(OC)c2)o1	-8	0	4	0	2	-2	·
CCC(C)CNC(=O)CSc1nnc(-c2cccnc2)n1C1CCCCC1 (configuration not stated)	7	-2	·	·	2	·	·
CCc1ccc2c(c1)NC(=O)C2(C)Cc1ccccc1 (configuration not stated)	1	5	·	·	7	-3	·
CCN(c1ccc(OC)cc1)S(=O)(=O)N1CCCC(C(=O)NCc2cccc(C)c2)C1 (configuration not stated)	1	-1	3	-11	-1	3	·
COc1ccc2c(c1)[C@@]1(OCCC=C[C@H]1C)C(=O)N2Cc1ccc(Br)cc1	-3	-4	·	·	-4	5	·
Cc1cccc(N2C(=O)CC(Sc3ncn[nH]3)C2=O)c1 (configuration not stated)	3	3	3	-14	58*	-5	55*
COc1ccccc1C(=O)N1CCN(c2ccc(N3CCOCC3)nn2)CC1	-3	6	-4	7	38*	-7	-5
CC1(C)Cc2c(c(N3CCOCC3)nc3sc(C(=O)Nc4ccc(Cl)cc4)c(N)c23)CO1	-4	-14	-11	-4	53*	-11	1
COc1ccc(CN2C[C@]3(C=C(C)Cn4c(=O)n(-c5ccccc5)c(=O)n43)N(C(=O)OCc3ccccc3)C2=NC(=O)c2ccccc2)c(OC)c1	4	-16	·	·	-5	·	·
